# Screening data deposited in PubChem BioAssay by The Scripps Research Institute Molecular Screening Center.
# OX1R antag-1: antagonists of human orexin 1 receptor (OX1R); Orexin/Hypocretin receptor type 1 (Homo sapiens), O43613; OX1R-expressing cells, FRET antagonist read-out; inhibition, % at 6.6 µM; 330,000 tested, 1.8% active; AID 485270, 2010; in the data active = inhibition mostly above about 38%, no sharp cut-off; inactive = mostly below about 40%
# Target sequence (O43613 whole entry, looked up): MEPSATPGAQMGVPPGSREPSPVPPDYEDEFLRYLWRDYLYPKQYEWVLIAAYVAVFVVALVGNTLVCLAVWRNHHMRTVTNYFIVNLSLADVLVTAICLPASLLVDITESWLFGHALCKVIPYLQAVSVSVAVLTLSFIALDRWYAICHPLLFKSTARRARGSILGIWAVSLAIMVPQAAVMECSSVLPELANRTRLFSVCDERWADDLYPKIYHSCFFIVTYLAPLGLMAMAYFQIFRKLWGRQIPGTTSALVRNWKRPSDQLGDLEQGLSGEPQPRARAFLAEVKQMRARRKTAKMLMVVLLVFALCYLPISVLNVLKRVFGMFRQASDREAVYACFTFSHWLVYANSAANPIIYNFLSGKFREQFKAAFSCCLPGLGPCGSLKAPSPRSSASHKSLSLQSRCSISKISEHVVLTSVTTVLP
# OX1R antag-2: OX1R (HCRTR1) antagonists, primary screen, fluorescence, CHO/OX1R cells, Fluo-8 calcium, orexin A. Orexin/Hypocretin receptor type 1 (Homo sapiens), O43613. Fluo-8 calcium fluorescence. inhibition, % at 5 µM. 330,000 tested, 0.43% active. AID 434989, 2010;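 active = inhibition above its plate's threshold, mean inhibition of all tested compounds on the plate plus 3 SD, cut at about 37% in these data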
# CHO-K1 Ca antag: counter-screen for M1 antagonists: effect in parental CHO-K1 cells; ATP-induced calcium, Fluo-8 fluorescence; inhibition, % at 3 µM; 360,000 tested, 0.6% active; AID 602250;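 active = inhibition above a per-plate cutoff, the plate's mean sample inhibition plus 3 SD, cut at about 24% in these data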
# CHO parental Ca: ATP-evoked calcium signal inhibitors, parental CHO, primary screen, counter-screen for OX1R antagonist project, cell-based, fluorescence, Fluo-8 calcium dye | parental CHO-K1, ATP-induced calcium, Fluo-8 fluorescence | inhibition, % at 5.6 µM | 330,000 tested, 0.63% active | AID 463079, 2010;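 active = inhibition above that plate's mean sample inhibition plus 3 SD, cut at about 26% in these data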
#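 material = parental CHO cells | also added = ATP as calcium-mobilizing challenge | dosing = single point at 5.6 µM | detection = intracellular calcium via Fluo-8 no-wash fluorescent dye | read-out = % inhibition | benchmarks = low control ATP plus DMSO, high control DMSO only | repeats = one well per compound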
# M1 PAM parental: nonselective calcium activators in parental CHO-K1 cells, primary screen, counter-screen for M1 PAM project, cell-based, Fluo-8 calcium fluorescence, full deck, 1536-well | ATP EC20; 0% at ATP EC20, 100% at ATP max | 360,000 tested, 0.02% active | activation, % at 3 µM;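 active = activation above the run cutoff, the mean activation of all test compounds plus 3 SD, cut at about 40% in these data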;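 note: peak over basal fluorescence ratio in a 140 s read after ATP addition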
# CHO-K1 Ca ag: counter-screen for M1 agonists: effect in parental CHO-K1 cells; Fluo-8 calcium fluorescence; scaled to maximal ATP response, vehicle zero; activation, % at 3 µM; 360,000 tested, 0.48% active; AID 602248, 2012; in the data active = activation above about 15%;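 note: untransfected CHO-K1 host cells lacking M1 receptor as counterscreen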
# A number is an active result; n = inactive; x = no result given. Compounds with a hit are over-represented: about 2.9% of the library has one in this group of screens.
SMILES,OX1R antag-1,OX1R antag-2,CHO-K1 Ca antag,CHO parental Ca,M1 PAM parental,CHO-K1 Ca ag
CCOc1cc(CNCCc2ccc(S(N)(=O)=O)cc2)cc(Cl)c1OCc1ccccc1,n,54.9,n,58.4,n,21.4
Nc1ccc(Nc2ccncc2[N+](=O)[O-])cc1,64,n,n,n,n,n
Cc1ccccc1CN1CCCC(C(=O)Nc2ccc(-c3ccn[nH]3)cc2)C1 (stereo unspecified),n,n,n,n,n,n
COc1ccc(C(=O)C=Cc2ccc3c(c2)OCO3)cc1OC,x,x,n,x,n,n
Cn1c(=O)c2cc(NC(=O)NCc3ccc(Cl)cc3Cl)ccc2n1Cc1ccc(F)cc1,x,x,n,x,n,n
COc1ccc(Nc2nc(N)nc(CSC(=S)N3CCCCC3C)n2)cc1 (stereo unspecified),n,n,n,n,n,22
CC(/C=C/c1ccccc1F)=N\NC(=O)c1cccc(F)c1,n,n,n,n,n,n
CCN1C(=O)c2cccc3c(Cl)ccc(c23)C1=O,n,n,n,n,n,n
OCCNc1nc(NCCC2=CCCCC2)nc(N2CCOCC2)n1,n,n,24,n,n,n
CNc1ccccc1C(C)(C)c1cc(-c2cccc(OC)c2)no1,n,n,n,41.2,n,n
N=c1c(S(=O)(=O)c2ccccc2)cc2c(=O)n3ccccc3nc2n1CCCN1CCOCC1,46,n,n,n,n,n
O=C(Cn1cnc2c(NCc3ccccc3)ncnc21)NCCc1cc2ccccc2[nH]1,34.1,n,n,n,n,n
Nc1cc(S(=O)(=O)N2CCOCC2)ccc1Oc1cccc(Br)c1,x,x,24.0,x,n,n
O=C(O)c1cc(S(=O)(=O)N2CCCCC2)ccc1N1CCOCC1,n,n,n,n,n,n
Cc1ccccc1-c1nc(CS(=O)(=O)CC(=O)NCCCN2CC(C)CC(C)C2)c(C)o1 (stereo unspecified),n,n,n,n,n,n
Cc1nc(NC(=O)CSc2nccn2C)sc1C(=O)N(C)C,n,n,n,n,n,n
CC1CCCCC12NC(=O)N(CC(=O)NCc1ccco1)C2=O (stereo unspecified),n,n,n,n,n,n
Cc1ccc(C(=O)Nc2ccc3c(c2)OCO3)cc1,n,n,n,n,n,n
O=C(NCCCn1ccnc1)c1cc2cc([N+](=O)[O-])ccc2oc1=O,69,n,n,n,n,n
O=[N+]([O-])c1ccc(Sc2n[nH]c(-c3ccccc3)n2)nc1,74.0,n,n,n,n,n
CCOC(=O)c1sc(NC(C)=O)cc1C,n,n,n,n,n,n
O=C(O)c1ccc(Sc2nnnn2-c2ccccc2)c([N+](=O)[O-])c1,n,n,n,n,n,n
O=S(=O)(c1ccc(F)cc1)N1CCCC1,n,n,n,n,n,n
CCNc1ccc(C(=O)OCC(=O)NCc2ccc(C)cc2)cc1[N+](=O)[O-],n,n,n,n,n,n
Cc1nnc(NC(=O)c2sc3nc(-c4cccs4)cc(C(F)(F)F)c3c2N)s1,n,85,n,42,n,20
O=C(NCC1CC1(Cl)Cl)Nc1ccc(Cl)c(Cl)c1 (stereo unspecified),n,n,n,33.2,n,n
CCOC(=O)c1c(NC(=S)Nc2ccccc2)sc(C)c1C,38,n,n,n,n,n
CCN(CC)C(=O)Cn1c(C)c(/C=C/c2cc[n+](C)cc2)c2ccccc21,72,n,n,n,n,n
CC(C)c1cc(-c2cc(C(=O)NCc3ccccc3)on2)nc(NCC2CC2)n1,n,62.1,n,44.2,n,n
CCc1ccc(C(=O)NNC(=O)OC)cc1,n,n,n,n,n,n
